Activity calls are given as the source filed them. The rule behind the calls is not given here.
Columns and labels:
CEM-DNR = assay: Selectivity index, ratio of IC50 for human MRC5 cells to IC50 for human CEM-DNR cells; format: functional
Nucleic Acid [1] = assay: Binding affinity to DNA (unknown origin) assessed as DNA intercalation by UV-visible spectrophotometry in presence of Cu2+; format: nucleic-acid assay
Candida parapsilosis = assay: Antifungal activity against Candida parapsilosis up to 200 uM after 24 to 48 hrs by broth microdilution method; format: functional, organism-based
[2] = Cytostatic activity against human HCT116 cells after 72 hrs by MTT assay; format: functional, cell-based; settings: HCT-116, 72 h
Summary of the method: (§1)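 Cells were seeded at 25,000–30,000 per well and pre-incubated for 24 h at 37°C in 5% CO2. Four-fold compound dilutions were added in duplicate and incubated for 72 h. MTT was added for 1–4 h, and formazan was dissolved in 10% aq SDS (pH 5.5) overnight at 37°C. OD was read at 540 nm. IC50 came from dose-response curves, mean ± SD of eight independent experiments.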

BJ [3] = assay: Selectivity index, ratio of IC50 for human BJ cells to IC50 for human HCT116 cells; format: functional
HCT-116 [4] = assay: Selectivity index, ratio of IC50 for human MRC5 cells to IC50 for human p53-/- HCT116 cells; format: functional
Nucleic Acid [5] = assay: Binding affinity to DNA (unknown origin) assessed as DNA intercalation by UV-visible spectrophotometry in presence of Ni2+; format: nucleic-acid assay
CCRF-CEM [6] = assay: Cell cycle arrest in human CCRF-CEM cells assessed as accumulation at S phase at 5 times IC50 after 24 hrs by propidium iodide staining-based flow cytometry; format: functional
Summary of the method: (§2)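 Cells were then fixed in 70% ethanol, washed in hypotonic citrate buffer, treated with RNase (50 µg/mL) and stained with propidium iodide. Flow cytometry used a 488 nm laser. Apoptosis was scored as the percentage of particles with propidium content below G0/G1.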

K562 [7] = assay: Selectivity index, ratio of IC50 for human MRC5 cells to IC50 for human K562 cells; format: functional
K562 [8] = assay: Cytostatic activity against human K562 cells after 72 hrs by MTT assay; format: functional, cell-based; settings: K562, 72 h; summary of the method: as §1
CCRF-CEM [9] = assay: Induction of apoptosis in human CCRF-CEM cells assessed as inhibition of RNA synthesis at 5 times IC50 after 24 hrs by propidium iodide/BrU staining by flow cytometry; format: functional; design: scale not given: the % may be the effect or the level left
Pichia kudriavzevii = assay: Antifungal activity against Candida crusei up to 200 uM after 24 to 48 hrs by broth microdilution method; format: functional, organism-based
[10] = Metal chelating activity of the compound assessed as formation of Ca2+ complex by UV-vis spectrometry; format: physicochemical
MRC5 [11] = assay: Selectivity index, ratio of IC50 for human MRC5 cells to IC50 for human K562-TAX cells; format: functional
CCRF-CEM [12] = assay: Induction of apoptosis in human CCRF-CEM cells assessed as mitotic cells at 5 times IC50 after 24 hrs by pH3Ser10+ labeling-based flow cytometry; format: functional
[13] = Metal chelating activity of the compound assessed as formation of Zn2+ complex by UV-vis spectrometry; format: physicochemical
HCT-116 [14] = assay: Selectivity index, ratio of IC50 for human MRC5 cells to IC50 for human HCT116 cells; format: functional
[15] = Cytostatic activity against human K562-TAX cells after 72 hrs by MTT assay; format: functional, cell-based; summary of the method: as §1
[16] = Metal chelating activity of the compound assessed as formation of Cu2+ complex by UV-vis spectrometry; format: physicochemical
A549 [17] = assay: Selectivity index, ratio of IC50 for human BJ cells to IC50 for human A549 cells; format: functional
Nucleic Acid [18] = assay: Binding affinity to DNA (unknown origin) assessed as DNA intercalation by UV-visible spectrophotometry; format: nucleic-acid assay
Candida tropicalis = assay: Antifungal activity against Candida tropicalis up to 200 uM after 24 to 48 hrs by broth microdilution method; format: functional, organism-based
CCRF-CEM [19] = assay: Cell cycle arrest in human CCRF-CEM cells assessed as accumulation at S phase at IC50 after 24 hrs by propidium iodide staining-based flow cytometry; format: functional; summary of the method: as §2
CCRF-CEM [20] = assay: Induction of apoptosis in human CCRF-CEM cells assessed as inhibition of DNA synthesis at IC50 after 24 hrs by propidium iodide/BrdU staining by flow cytometry; format: functional; design: scale not given: the % may be the effect or the level left
[21] = Metal chelating activity of the compound assessed as formation of Fe2+ complex by UV-vis spectrometry; format: physicochemical
Nucleic Acid [22] = assay: Binding affinity to DNA (unknown origin) assessed as DNA intercalation by UV-visible spectrophotometry in presence of Co2+; format: nucleic-acid assay
Staphylococcus aureus [23] = assay: Antimicrobial activity against Staphylococcus aureus CCM 3953 up to 200 uM after 24 to 48 hrs by broth microdilution method; format: functional, organism-based
CCRF-CEM [24] = assay: Induction of apoptosis in human CCRF-CEM cells assessed as apoptotic cells at IC50 after 24 hrs by propidium iodide staining-based flow cytometry; format: functional; summary of the method: as §2
[25] = Metal chelating activity of the compound assessed as formation of Cr3+ complex by UV-vis spectrometry; format: physicochemical
[26] = Metal chelating activity of the compound assessed as formation of Mn2+ complex by UV-vis spectrometry; format: physicochemical
BJ [27] = assay: Selectivity index, ratio of IC50 for human BJ cells to IC50 for human p53-/- HCT116 cells; format: functional
[28] = tested on: Staphylococcus haemolyticus; assay: Antimicrobial activity against methicillin-resistant Staphylococcus haemolyticus A1/16568 up to 200 uM after 24 to 48 hrs by broth microdilution method; format: functional, organism-based
[29] = Metal chelating activity of the compound assessed as formation of Ni2+ complex by UV-vis spectrometry; format: physicochemical
CCRF-CEM [30] = assay: Cell cycle arrest in human CCRF-CEM cells assessed as accumulation at G0/G1 phase at 5 times IC50 after 24 hrs by propidium iodide staining-based flow cytometry; format: functional; summary of the method: as §2
Enterococcus faecalis = assay: Antimicrobial activity against Enterococcus faecalis CCM 4224 up to 200 uM after 24 to 48 hrs by broth microdilution method; format: functional, organism-based
[31] = Cytostatic activity against human p53-/- HCT116 cells after 72 hrs by MTT assay; format: functional, cell-based; settings: HCT-116, 72 h; summary of the method: as §1
Nucleic Acid [32] = assay: Binding affinity to DNA (unknown origin) assessed as DNA intercalation by UV-visible spectrophotometry in presence of Zn2+; format: nucleic-acid assay
A549 [33] = assay: Selectivity index, ratio of IC50 for human MRC5 cells to IC50 for human A549 cells; format: functional
MRC5 [34] = assay: Cytostatic activity against human MRC5 cells after 72 hrs by MTT assay; format: ADME, cell-based; settings: MRC5, 72 h; summary of the method: as §1
Staphylococcus aureus [35] = assay: Antimicrobial activity against methicillin-resistant Staphylococcus aureus MRSA 4591 up to 200 uM after 24 to 48 hrs by broth microdilution method; format: functional, organism-based
[36] = Metal chelating activity of the compound assessed as formation of Fe3+ complex by UV-vis spectrometry; format: physicochemical
CCRF-CEM [37] = assay: Cell cycle arrest in human CCRF-CEM cells assessed as accumulation at G2/M phase at IC50 after 24 hrs by propidium iodide staining-based flow cytometry; format: functional; summary of the method: as §2
Pseudomonas aeruginosa = assay: Antimicrobial activity against Pseudomonas aeruginosa CCM 395 up to 200 uM after 24 to 48 hrs by broth microdilution method; format: functional, organism-based
CCRF-CEM [38] = assay: Induction of apoptosis in human CCRF-CEM cells assessed as inhibition of DNA synthesis at 5 times IC50 after 24 hrs by propidium iodide/BrdU staining by flow cytometry; format: functional; design: scale not given: the % may be the effect or the level left

O=C(N/N=C/c1nccc2ccccc12)c1ccc2c3c(ccc2c1)N1Cc2c(ccc4cc(C(=O)N/N=C/c5nccc6ccccc56)ccc24)N(C3)C1
Ratio IC50 (CEM-DNR): 15.9
Activity (Nucleic Acid [1]): Active
Activity (Candida parapsilosis): inactive
IC50 [2]: 17700 nM
Ratio IC50 (BJ [3]): 5.7
Ratio IC50 (HCT-116 [4]): 4
Activity (Nucleic Acid [5]): Active
Activity (CCRF-CEM [6]): 39.87%
Ratio IC50 (K562 [7]): 121.9
IC50 (K562 [8]): 820 nM
Activity (CCRF-CEM [9]): 16.94%
Activity (Pichia kudriavzevii): inactive
Activity [10]: Not Active
Ratio IC50 (MRC5 [11]): 9.9
Activity (CCRF-CEM [12]): 1.52%
Activity [13]: Active
Ratio IC50 (HCT-116 [14]): 5.7
IC50 [15]: 10100 nM
Activity [16]: Active
Ratio IC50 (A549 [17]): 5.4
Activity (Nucleic Acid [18]): inactive
Activity (Candida tropicalis): inactive
Activity (CCRF-CEM [19]): 38.56%
Activity (CCRF-CEM [20]): 52.93%
Activity [21]: Not Active
Activity (Nucleic Acid [22]): Active
Activity (Staphylococcus aureus [23]): inactive
Activity (CCRF-CEM [24]): 8.4%
Activity [25]: Not Active
Activity [26]: Not Active
Ratio IC50 (BJ [27]): 4
Activity [28]: inactive
Activity [29]: Active
Activity (CCRF-CEM [30]): 46.56%
Activity (Enterococcus faecalis): inactive
IC50 [31]: 25300 nM
Activity (Nucleic Acid [32]): Active
Ratio IC50 (A549 [33]): 5.4
IC50 (MRC5 [34]): > 100000 nM
Activity (Staphylococcus aureus [35]): inactive
Activity [36]: Active
Activity (CCRF-CEM [37]): 15.35%
Activity (Pseudomonas aeruginosa): inactive
Activity (CCRF-CEM [38]): 43.36%

O=C(NN=C(c1ccccn1)c1ccccn1)c1ccc2c3c(ccc2c1)N1Cc2c(ccc4cc(C(=O)NN=C(c5ccccn5)c5ccccn5)ccc24)N(C3)C1
Ratio IC50 (CEM-DNR): 0.7
Activity (Nucleic Acid [1]): Active
Activity (Candida parapsilosis): inactive
IC50 [2]: 460 nM
Ratio IC50 (BJ [3]): 3.4
Ratio IC50 (HCT-116 [4]): 2
Activity (Nucleic Acid [5]): Active
Activity (CCRF-CEM [6]): 68.14%
Ratio IC50 (K562 [7]): 2.4
IC50 (K562 [8]): 640 nM
Activity (CCRF-CEM [9]): 55.9%
Activity (Pichia kudriavzevii): inactive
Activity [10]: Not Active
Ratio IC50 (MRC5 [11]): 2.8
Activity (CCRF-CEM [12]): 1.72%
Activity [13]: Active
Ratio IC50 (HCT-116 [14]): 3.4
IC50 [15]: 560 nM
Activity [16]: Active
Ratio IC50 (A549 [17]): 0.8
Activity (Nucleic Acid [18]): inactive
Activity (Candida tropicalis): inactive
Activity (CCRF-CEM [19]): 61.24%
Activity (CCRF-CEM [20]): 57.31%
Activity [21]: Not Active
Activity (Nucleic Acid [22]): Active
Activity (Staphylococcus aureus [23]): inactive
Activity (CCRF-CEM [24]): 12.04%
Activity [25]: Not Active
Activity [26]: Not Active
Ratio IC50 (BJ [27]): 2
Activity [28]: inactive
Activity [29]: Active
Activity (CCRF-CEM [30]): 3.63%
Activity (Enterococcus faecalis): inactive
IC50 [31]: 780 nM
Activity (Nucleic Acid [32]): Active
Ratio IC50 (A549 [33]): 0.8
IC50 (MRC5 [34]): 1030 nM
Activity (Staphylococcus aureus [35]): inactive
Activity [36]: Active
Activity (CCRF-CEM [37]): 10.49%
Activity (Pseudomonas aeruginosa): inactive
Activity (CCRF-CEM [38]): 55.69%

— ChEMBL document CHEMBL3400013, “Synthesis and biological activity evaluation of hydrazone derivatives based on a Tröger's base skeleton” (Bioorg Med Chem, 2015)
